The results in this text go back to ChEMBL document CHEMBL1129936, “Water soluble furoxan derivatives as NO prodrugs” (J Med Chem, 1997).

A word on the EC50: it is the concentration giving half of the maximal effect.

The species named for test [1] is Rattus norvegicus. Kind of test: Relaxation of endothelium […] strips of rat aorta precontracted with noradrenaline. The test is classed as functional. In outline:
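Rat aortic strips in Krebs solution at 37 °C, gassed 95% O2-5% CO2 (pH 7.4), equilibrated 1 h, then contracted with noradrenaline 1 µM (submaximal). Cumulative concentration-response curves for relaxation gave EC50.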

For test [2], the species on record is Rattus norvegicus. Kind of test: Relaxation of endothelium […] strips of rat aorta precontracted with noradrenaline in presence of 10 uM HbO2. The test is classed as functional. Summed up: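 Rat aortic strips in Krebs at 37 °C (95% O2-5% CO2, pH 7.4), precontracted with 1 µM noradrenaline and exposed to oxyhemoglobin 10 µM for at least 10 min before the vasodilator was added. Oxyhemoglobin came from bovine hemoglobin reduced with excess sodium dithionite at 4 °C. Relaxation concentration-response curves gave EC50.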

Test [3] can be described thus: Nitric oxide released from prodrug in the absence of cysteine. Summed up: (§1)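 Compound at 10^-4 M final in pH 7.4 buffered water, no thiol, held at 37 °C for 1 h or 24 h. Nitrite was measured by Griess reagent: 10 min at room temperature, absorbance at 540 nm, sodium nitrite standards 10-80 nmol/mL. Reported as percent NO2- (mol/mol) ± SEM.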
A short description of test [4]: Nitric oxide released from prodrug in the presence of cysteine. In outline: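 Compound at 10^-4 M final was incubated 1 h at 37 °C, pH 7.4, with a 50-fold molar excess of cysteine (1:50). Nitrite was read by the Griess reaction at 540 nm after 10 min at room temperature against nitrite standards (10-80 nmol/mL). Given as percent NO2- (mol/mol) ± SEM.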
Test [5] is described as follows: Nitric oxide releasing capability in the absence of cysteine after 24 hr. In outline:
as §1

As for “SODIUM NITROPRUSSIDE [listing 1 of 2 here]”, the figures for the half-maximal effective concentration (EC50) in the test filed under Rattus norvegicus [1] and in the test listed under Rattus norvegicus [2] were 21.5 nM and 48.1 nM, respectively.

As for `CN(C)CCCOc1no[n+]([O-])c1S(=O)(=O)c1ccccc1`, the EC50 turned out to be 30 nM in the test filed under Rattus norvegicus [1] (Rattus norvegicus, Aorta) and 130 nM in the test filed under Rattus norvegicus [2] (Rattus norvegicus, Aorta). Moreover, the % NO2- was 0 M/M in test [3] and 20.2 M/M in test [4].

For the compound `CN(C)CCS(=O)(=O)c1no[n+]([O-])c1-c1ccccc1`, the EC50 in the test filed under Rattus norvegicus [1] (Rattus norvegicus, Aorta) was 101 nM; in the test filed under Rattus norvegicus [2] (Rattus norvegicus, Aorta) it was 430 nM. Besides, the % NO2- in test [3] is 0 M/M; in test [4] it was 8.8 M/M.

For the compound `CN(C)CCSc1no[n+]([O-])c1-c1ccccc1`, the half-maximal effective concentration (EC50) in the test listed under Rattus norvegicus [1] (Rattus norvegicus, Aorta) stood at 48100 nM; in the test listed under Rattus norvegicus [2] (Rattus norvegicus, Aorta), 124000 nM. In addition, the figures for the % NO2- in test [3] and in test [4] were 0 M/M and 2.9 M/M, respectively.

Consider `CN(C)CCOc1no[n+]([O-])c1S(=O)(=O)c1ccccc1`, for which the concentration giving a half-maximal response (EC50) in the test filed under Rattus norvegicus [1] (Rattus norvegicus, Aorta) stood at 4.1 nM; in the test filed under Rattus norvegicus [2] (Rattus norvegicus, Aorta) it was 48 nM. In addition, the % NO2- in test [3] amounted to 0 M/M; in test [4], 58.9 M/M.

Take `CN(C)CCOc1c(-c2ccccc2)no[n+]1[O-]`: the EC50 in the test listed under Rattus norvegicus [1] (Rattus norvegicus, Aorta) came out at 1230 nM; in the test filed under Rattus norvegicus [2] (Rattus norvegicus, Aorta), 2220 nM. The % NO2- stood at 6.3 M/M in test [3], 97 M/M in test [5] and 62.9 M/M in test [4].

`CN(C)CCCOc1c(-c2ccccc2)no[n+]1[O-]`: the concentration for a half-maximal effect (EC50) in the test listed under Rattus norvegicus [1] (Rattus norvegicus, Aorta) was determined as 1030 nM; in the test filed under Rattus norvegicus [2] (Rattus norvegicus, Aorta), 3630 nM. Also, the % NO2- in test [3] turned out to be 0 M/M; in test [4], 91.1 M/M.

Take `NCCOc1no[n+]([O-])c1S(=O)(=O)c1ccccc1`: the EC50 in the test filed under Rattus norvegicus [1] (Rattus norvegicus, Aorta) came out at 13 nM; in the test filed under Rattus norvegicus [2] (Rattus norvegicus, Aorta), 46 nM. The % NO2- in test [3] was 0 M/M; in test [4] it was 19.7 M/M.

With `CN(C)CCSc1c(S(=O)(=O)c2ccccc2)no[n+]1[O-]`, the 50% effective concentration (EC50) amounted to 55.7 nM in the test filed under Rattus norvegicus [1] (Rattus norvegicus, Aorta) and 330 nM in the test listed under Rattus norvegicus [2] (Rattus norvegicus, Aorta). The % NO2- is 95.3 M/M in test [3], 100 M/M in test [5] and 58.5 M/M in test [4].

Consider `CN(C)CCSc1c(-c2ccccc2)no[n+]1[O-]`, for which the EC50 came out at 1550 nM in the test listed under Rattus norvegicus [1] (Rattus norvegicus, Aorta) and 11500 nM in the test listed under Rattus norvegicus [2] (Rattus norvegicus, Aorta). The % NO2- in test [3] was 0 M/M; in test [4], 35 M/M.

`CN(C)CCS(=O)(=O)c1c(-c2ccccc2)no[n+]1[O-]`: the EC50 is 82.6 nM in the test filed under Rattus norvegicus [1] (Rattus norvegicus, Aorta) and 1010 nM in the test filed under Rattus norvegicus [2] (Rattus norvegicus, Aorta). Besides, the figures for the % NO2- in test [3], in test [5] and in test [4] were 0 M/M, 33 M/M and 36.3 M/M, respectively.

For the compound `O=[N+]([O-])OCC(CO[N+](=O)[O-])O[N+](=O)[O-]` [NITROGLYCERIN], the concentration for a half-maximal effect (EC50) in the test listed under Rattus norvegicus [1] (Rattus norvegicus, Aorta) came to 22.4 nM. Besides, the % NO2- in test [3] worked out at 0 M/M; in test [4], 45 M/M.

Regarding “SODIUM NITROPRUSSIDE [listing 2 of 2 here]”, the % NO2- in test [3] worked out at 1.5 M/M; in test [4], 58 M/M.

`NCCSc1c(-c2ccccc2)no[n+]1[O-]`: the EC50 is 3480 nM in the test listed under Rattus norvegicus [1] (Rattus norvegicus, Aorta) and 15000 nM in the test filed under Rattus norvegicus [2] (Rattus norvegicus, Aorta). The % NO2- in test [3] was 4.5 M/M; in test [5], 56 M/M; in test [4], 37.9 M/M.

Turning to `NCCSc1no[n+]([O-])c1-c1ccccc1`, the EC50 in the test listed under Rattus norvegicus [1] (Rattus norvegicus, Aorta) was found to be 15200 nM; in the test listed under Rattus norvegicus [2] (Rattus norvegicus, Aorta), 78000 nM. The % NO2- in test [3] is 0 M/M; in test [4] it was 2.8 M/M.

Turning to `CN(C)CCOc1no[n+]([O-])c1-c1ccccc1`, the EC50 in the test listed under Rattus norvegicus [1] (Rattus norvegicus, Aorta) is 7350 nM; in the test filed under Rattus norvegicus [2] (Rattus norvegicus, Aorta), 68000 nM. Besides, the % NO2- came out at 0 M/M in test [3] and 3.9 M/M in test [4].

For the compound `CN(C)CCSc1no[n+]([O-])c1S(=O)(=O)c1ccccc1`, the concentration for a half-maximal effect (EC50) in the test listed under Rattus norvegicus [1] (Rattus norvegicus, Aorta) was 52 nM; in the test filed under Rattus norvegicus [2] (Rattus norvegicus, Aorta), 350 nM. The % NO2- turned out to be 0 M/M in test [3] and 27.9 M/M in test [4].

As to `CN(C)CCCOc1no[n+]([O-])c1-c1ccccc1`, the EC50 in the test filed under Rattus norvegicus [1] (Rattus norvegicus, Aorta) was 14300 nM; in the test listed under Rattus norvegicus [2] (Rattus norvegicus, Aorta), 124000 nM. For the same compound, the % NO2- in test [3] was determined as 0 M/M; in test [4], 3.9 M/M.
